Our source for the inhibition values is PubChem BioAssay AID1040 (The Scripps Research Institute Molecular Screening Center, 2008).

Screen size: about 200,000 compounds; about 2,000 (1%) were called active. Many of the other results were omitted from the sample, so actives are more common in it than they were. Unmarked numbers belong to inactive results.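 Rule for the calls: active = inhibition above the campaign mean inhibition of all tested compounds plus 3 SD (cut at about 20% in these data); inactive = the rest.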

Chain of Neuropeptide Y receptor type 1 (Homo sapiens) (P25929 whole entry, looked up): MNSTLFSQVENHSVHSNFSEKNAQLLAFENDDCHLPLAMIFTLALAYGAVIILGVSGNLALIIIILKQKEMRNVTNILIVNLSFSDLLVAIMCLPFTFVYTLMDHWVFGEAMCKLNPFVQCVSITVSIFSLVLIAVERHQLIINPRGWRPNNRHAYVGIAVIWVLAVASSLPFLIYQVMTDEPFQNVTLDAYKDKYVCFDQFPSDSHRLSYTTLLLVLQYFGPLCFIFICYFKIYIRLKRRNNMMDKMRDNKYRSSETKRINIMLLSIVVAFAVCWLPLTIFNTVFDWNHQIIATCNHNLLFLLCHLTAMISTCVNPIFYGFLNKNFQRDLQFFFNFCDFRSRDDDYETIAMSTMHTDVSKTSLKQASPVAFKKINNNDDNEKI

The assay concerns the target Neuropeptide Y receptor type 1 (Homo sapiens) (UniProt P25929). The assay can be described thus: NPY-Y1 receptor antagonists, primary screen, cell-based (AID 1040).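 Note: 0% = DMSO wells given NPY plus isoproterenol and 100% = isoproterenol alone without NPY.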 The note with it: HEK293-CNG Y1 cells, membrane potential fluorescence; at 3.6 µM; stronger effect = higher value; NPY at EC95, then isoproterenol. The gist of the method: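 Material: HEK293 cells co-expressing NPY Y1 receptor and cyclic-nucleotide gated channel. Timing: compound incubation 1 h at room temperature, readout 45 min post-stimulation. Signal: fluorescence, membrane potential probe.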
With `O=C(NC(Nc1nc2ccc([N+](=O)[O-])cc2s1)(C(F)(F)F)C(F)(F)F)c1ccccc1`, the inhibition was 32.9% (active). Next, `Nc1nonc1-c1nc2ccccc2n1CCC(=O)O`: 2.11%; `COc1ccc(C(=O)Nc2ccc(F)cc2F)cc1`: 6.11%; `O=C1c2cccc3cccc(c23)C(=O)N1CCCCCc1n[nH]c(=S)o1`: 5.39%. Next, `O=C(NCc1ccco1)c1nn2cccnc2c1Cl`: 1.08%; `CC(=O)c1cccc(CN2CCC(CO)(Cc3ccccc3)CC2)c1`: 2.21%. Next, `Nc1nonc1-c1nc2ccccc2n1Cc1ccc(F)cc1`: 33.9% (active); `O=C(N/N=C/c1ccc(Br)o1)c1cncc(Br)c1`: 0.31%. Consider `Cc1ccc(C)c2[nH]c(=O)c(CCNC(=O)c3cccs3)cc12`, for which the inhibition is 1.69%. With `O=S(=O)(O)c1nc2ccccc2n1Cc1ccc(Cl)cc1` the figure was 21.2% (active); with `Cc1ccc(-n2nc3ccc(NC(=O)/C=C/c4ccco4)cc3n2)cc1C`, 6.59%. With `Cc1ccc(C(=O)N2CCCC(c3ccccc3)=N2)cc1` the figure was 0.71%; with `C=CCn1c(CNC(=O)c2ccco2)nnc1SCC(=O)c1ccc(OC)cc1`, 0.4%. With `COc1ccc(/C=N/NC(=O)Cn2cc(C(F)(F)F)ccc2=O)cc1` the figure was 0.12%. Consider `CCC(C)[C@@H](C(=O)N1CCNCC1)n1cc(CCCCN)nn1` (stereo partly specified), for which the inhibition is 1.85%. On to `COc1cc(NC(=O)c2cc([N+](=O)[O-])ccc2Br)ccc1NC(=O)c1ccco1`, for which the inhibition is 30.1% (active).

In the case of `CCOC(=O)C1CCCN(C(=O)c2cccc(S(=O)(=O)N3CCOCC3)c2)C1` (stereo unspecified), the inhibition was -0.08%. Next, `Cc1ccc(S(=O)(=O)/N=C(\N)c2ccc(F)cc2)cc1`: -5.62%; `CCC(=O)Nc1ccc(S(=O)(=O)NCC2CCCO2)cc1` (stereo unspecified): -5.94%; `OC(COCCC12CC3CC(CC(C3)C1)C2)CN1CCCCC1` (stereo unspecified): 26.9% (active). Turning to `COC(=O)c1ccc(C2C(Oc3ccccc3C)C(=O)N2CCc2ccc(OC)c(OC)c2)cc1` (stereo unspecified), the inhibition is 8.91%. Turning to `COc1ccc(N2CCN(CCCNC(=O)C3CCN(S(=O)(=O)N4CCOCC4)CC3)CC2)cc1`, the inhibition was -2.61%. For the molecule `COC(=O)c1c(NC(=O)COC(=O)[C@@H](NS(=O)(=O)c2ccccc2)C(C)C)sc2c1CCC2`, the inhibition is 10.2%. With `COc1ccccc1CNC(=O)c1cc(=O)c2ccccc2o1` the figure was -4.58%; with `O=[N+]([O-])c1ccc(N2CCN(S(=O)(=O)c3ccccc3)CC2)cc1N1CCc2ccccc2C1`, 4.34%; with `C/C(=N\NC(=S)NCc1ccccc1)c1ccc(Cl)cc1`, 21.7% (active). With `COc1ccc2c3c(c(=O)oc2c1OCC(=O)C(C)(C)C)CCCC3` the figure was 10.2%; with `CC(=O)Oc1c(C(=O)c2nnc(C)o2)c(=O)n(Cc2ccccc2)c2ccccc12`, 1.05%. `COCCNC(=O)c1onc(CSc2cccc(C)c2)c1C(=O)O`: the inhibition is 9.11%. With `Cc1nc2cc(NC(=O)NC3CC3)ccc2n1C` the figure was -0.07%. For the molecule `S=c1[nH]nc(Nc2ccccc2)s1`, the inhibition is 7.84%. With `O=C(/C=C\c1cn(-c2ccccc2)nc1-c1cccs1)N1CCOCC1`, the inhibition is 4.67%. Next, `CC(C)Oc1ccccc1C(=O)NC(CO)C(=O)O` (stereo unspecified): -2.02%; `CCc1ccccc1NC(=O)CN(C)C(=O)COc1ccc(C)nc1[N+](=O)[O-]`: -0.59%. With `Cc1cccc(NC(=S)NCCN(C2CCCCC2)C2CCCC2)c1` the figure was 21.2% (active); with `COc1ccccc1C(=O)Nc1ccc(NC(=O)c2ccco2)c(C)c1`, 2.31%. On to `Cc1ccsc1C(=O)N/N=C/c1ccc([N+](=O)[O-])cc1`, for which the inhibition is 2.54%. With `COC(=O)c1ccc(C(NC(=O)OCc2ccccc2)/C(C)=C/[C@@H](C)C(=O)NCc2ccc(OC)c(OC)c2)cc1` (stereo partly specified), the inhibition is 21.5% (active). Turning to `CC(NC(=S)NC1CCCCC1)C(c1ccccc1)N1CCOCC1` (stereo unspecified), the inhibition is 0.27%. Next, `CCN1CCN(CCNC(=O)c2ccc(/C=C3/Sc4ccccc4N(Cc4cccc(C)c4)C3=O)cc2)CC1`: 23.1% (active); `CC(=O)N(CCCN(C)C)c1nc2ccc(C)cc2s1`: -0.43%; `CCc1cc2c(NC3CCCC3)ncnc2s1`: -1.37%.

Turning to `COc1ccc(NC(=O)/C(C#N)=C\c2cc(OC)c(OCc3ccc(C(=O)O)cc3)cc2Br)cc1`, the inhibition is 2.86%.

With `CCCc1[nH]nc2c1C(c1c(C)nn(-c3ccccc3)c1Cl)C(C#N)=C(N)O2` (stereo unspecified), the inhibition was -1.69%. `O=S(=O)(NCc1ccccc1)c1ccc(S(=O)(=O)N2CCCC2)cc1`: the inhibition was 1%. `O=C(CC1NCCNC1=O)Nc1cc(Cl)cc(Cl)c1` (stereo unspecified): the inhibition is 0.62%. As for `CCc1ccc(CNC(=O)C2CCCN(c3nc4ccccc4o3)C2)cc1` (stereo unspecified), the inhibition is 26.4% (active).

On to `CC(=O)NCCC(=O)Nc1nc(C)c(Cc2ccc3c(c2)OCO3)s1`, for which the inhibition is 3.53%. Next, `COc1ccc(CCN(C(=O)COc2ccccc2)c2nc(-c3ccccc3)cs2)cc1OC`: 37.1% (active). For the molecule `CCCN(CC(=O)Nc1ccc(C(N)=O)cc1)CC(=O)Nc1ccccc1C`, the inhibition was -0.18%. For `COc1ccc(C2Nc3ccccc3C(=O)N2c2ccc(F)cc2)cc1Cn1nnc2ccccc21` (stereo unspecified), the inhibition is -0.97%.

Regarding `Cc1cccc(NC(=S)NC23CN4CN(CN(C4)C2)C3)c1`, the inhibition was -0.45%. Next, `COc1ccccc1Nc1ncnc2c1oc1ccccc12`: 21.3% (active); `c1ccc(-c2[nH]ncc2-c2nc3ccccc3[nH]2)cc1`: -3.83%; `CCc1ccc(OCC(=O)OCC(=O)c2c(N)n(C)c(=O)n(C)c2=O)cc1`: -0.61%. Next, `CN(C)S(=O)(=O)c1cc(NC(=O)CN2C(=O)NC3(CCCc4ccccc43)C2=O)ccc1Cl` (stereo unspecified): -4.16%; `CCOC1CCCCC1NS(=O)(=O)c1ccc(Cl)cc1` (stereo unspecified): 21.4% (active); `Cc1ccc2nc(-c3ccc(NC(=O)c4cccnc4)cc3)oc2c1`: -0.59%. As for `Cc1cc(C)nc(SC2CCCCC2NS(=O)(=O)c2ccc(Cl)cc2)n1` (stereo unspecified), the inhibition was 4.03%. Next, `O=C(OCc1cc(Cl)ccc1OC(F)F)c1cccnc1`: -0.25%; `C/C(=N\NC(=S)NCc1ccccc1)C1CCCCC1`: 3.71%.
